Data: ChEMBL document CHEMBL1800033, “Refining the eosinophil cationic protein antibacterial pharmacophore by rational structure minimization” (J Med Chem, 2011)
Values after ≈ are worked out from the molar mass of the structure shown. Active and inactive are the calls of the source. The calls are words filed in the database; no cut-off is given here. Where a SMILES comes first, the peptide text is derived from it. [ ]: non-standard residue; d: D form. Ahx = NCCCCCC(=O)O

Assays:
[1] = tested on: Staphylococcus aureus; assay: Bactericidal activity against Staphylococcus aureus ATCC 502A after over night incubation; type: functional; conditions: read-out: MIC100
Method in brief: (§1)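 Overnight LB cultures (37 °C) diluted to about 5 × 10^5 CFU/mL; peptides in 10 mM sodium phosphate pH 7.5, serially diluted 10 to 0.2 μM, incubated with bacteria 4 h, then plated and grown overnight at 37 °C; MIC from two independent experiments, triplicate per concentration.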

[2] = tested on: Escherichia coli; assay: Bactericidal activity against Escherichia coli BL2 after over night incubation; type: functional; conditions: read-out: MIC100; method in brief: as §1
[3] = tested on: Enterococcus faecium; assay: Bactericidal activity against Enterococcus faecium ATCC 19434 after over night incubation; type: functional; conditions: read-out: MIC100; method in brief: as §1
[4] = tested on: Acinetobacter baumannii; assay: Bactericidal activity against Acinetobacter baumannii ATCC 15308 after over night incubation; type: functional; conditions: read-out: MIC100; method in brief: as §1
[5] = Toxicity in human RBC assessed as hemolytic activity after 4 hrs; type: cell-based, Erythrocyte; conditions: human red blood cells (RBC)
Method in brief: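 Fresh human RBCs washed thrice in PBS (35 mM phosphate, 0.15 M NaCl, pH 7.4), 2 × 10^7 cells/mL, incubated with peptide 4 h at 37 °C; supernatant A570 read, 100% lysis set by 10 s sonication; HC50 from sigmoidal fit.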

[6] = tested on: Micrococcus luteus; assay: Bactericidal activity against Micrococcus luteus ATCC 7468 after over night incubation; type: functional; conditions: read-out: MIC100; method in brief: as §1
[7] = tested on: Pseudomonas sp.; assay: Bactericidal activity against Pseudomonas sp. ATCC 15915 after over night incubation; type: functional; conditions: read-out: MIC100; method in brief: as §1
[8] = tested on: Lipopolysaccharide (LPS); assay: Displacement of BODIPY TR cadaverine from Escherichia coli serotype 0111:B4 lipopolysaccharide by fluorescent displacement assay
Method in brief: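 Bodipy TR cadaverine displacement: protein or peptide aliquots added to a stirred mix of LPS (10 μg/mL) and probe (10 μM) in 5 mM Hepes pH 7.5; fluorescence followed, effective displacement value (ED50) calculated.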

[9] = Induction of membrane damage in DOPC/DOPG large unilamellar vesicles model at <10 uM after 1 hr by leakage fluorescence assay; type: physicochemical
[10] = Induction of membrane damage in DOPC/DOPG large unilamellar vesicles model after 1 hr by leakage fluorescence assay; type: physicochemical; conditions: read-out: ED50 (the source's name)
[11] = tested on: Escherichia coli; assay: Antibacterial activity against Escherichia coli assessed as concentration required to cause minimum agglutination behavior after overnight incubation; type: functional
Method in brief: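 E. coli grown at 37 °C to mid-exponential phase (OD600 0.6), pelleted, resuspended in Tris-HCl, 0.15 M NaCl, pH 7.5 to A600 of 10; suspension incubated with peptide at 0.1–10 μM, 25 °C overnight; agglutination scored by visual inspection, reported as minimal agglutinating concentration.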

[12] = tested on: Lipopolysaccharide (LPS); assay: Displacement of BODIPY TR cadaverine from Escherichia coli serotype 0111:B4 lipopolysaccharide at <10 uM by fluorescent displacement assay

Compound | MIC [1] [µM] | MIC [2] [µM] | MIC [3] [µM] | MIC [4] [µM] | HC50 at 4 h [5] [µM] | MIC [6] [µM] | MIC [7] [µM] | ED50 [8] [nM] | Activity [9] | EC50 [10] [nM] | Activity [11] [µM] | Activity [12]
CC[C@H](C)[C@H](NC(=O)CNC(=O)[C@@H](NC(=O)[C@H](CCCCN)NC(=O)[C@H](CCCCN)NC(=O)[C@H](Cc1ccccc1)NC(=O)[C@H](CC(C)C)NC(=O)[C@H](CCCCN)NC(=O)[C@H](Cc1c[nH]c2ccccc12)NC(=O)[C@@H](N)CCCCN)[C@@H](C)CC)C(=O)NCC(=O)N[C@@H](C)C(=O)N[C@H](C(=O)N[C@@H](CC(C)C)C(=O)N[C@@H](CCCCN)C(=O)N[C@H](C(=O)N[C@@H](CC(C)C)C(=O)N[C@H](C(=O)N[C@H](C(=O)NCC(=O)N[C@@H](CC(C)C)C(=O)N1CCC[C@H]1C(=O)N[C@@H](C)C(=O)N[C@@H](CC(C)C)C(=O)N[C@H](C(=O)N[C@@H](CO)C(=O)O)[C@@H](C)CC)[C@@H](C)O)[C@@H](C)O)C(C)C)C(C)C | 0.4 (≈ 1.12 µg/mL) | 1.1 (≈ 3.08 µg/mL) | 1.5 (≈ 4.19 µg/mL) | 0.88 (≈ 2.46 µg/mL) | 7.8 | 1.5 (≈ 4.19 µg/mL) | 0.6 (≈ 1.68 µg/mL) | – | – | – | – | –
CC[C@H](C)[C@H](NC(=O)[C@H](C)NC(=O)[C@H](CCCNC(=N)N)NC(=O)[C@H](CCSC)NC(=O)[C@H](C)NC(=O)[C@@H](NC(=O)[C@@H](NC(=O)[C@H](CO)NC(=O)CCCCCNC(=O)[C@H](Cc1cnc[nH]1)NC(=O)[C@H](CCC(N)=O)NC(=O)[C@@H](NC(=O)[C@H](C)NC(=O)[C@H](Cc1ccccc1)NC(=O)[C@H](Cc1c[nH]c2ccccc12)NC(=O)[C@H](CCC(N)=O)NC(=O)[C@H](C)N)[C@@H](C)CC)[C@@H](C)O)[C@@H](C)CC)C(=O)N[C@@H](CC(N)=O)C(=O)O (H-AQWFAIQH[Ahx]STIAMRAIN-OH) | > 10 | > 10 | > 10 | > 10 | 15.2 | > 10 | > 10 | 5130 | Not Active | – | – | –
CC[C@H](C)[C@H](NC(=O)[C@H](C)NC(=O)[C@H](Cc1ccccc1)NC(=O)[C@H](Cc1c[nH]c2ccccc12)NC(=O)[C@H](CCC(N)=O)NC(=O)[C@H](C)N)C(=O)N[C@@H](CCC(N)=O)C(=O)N[C@@H](Cc1cnc[nH]1)C(=O)NCCCCCC(=O)N[C@@H](CO)C(=O)N[C@H](C(=O)N[C@H](C(=O)N[C@@H](C)C(=O)N[C@@H](CCSC)C(=O)N[C@@H](CCCNC(=N)N)C(=O)N[C@@H](C)C(=O)N[C@H](C(=O)N[C@@H](CC(N)=O)C(=O)N[C@@H](CC(N)=O)C(=O)N[C@@H](Cc1ccc(O)cc1)C(=O)N[C@@H](CCCNC(=N)N)C(=O)N[C@@H](Cc1c[nH]c2ccccc12)C(=O)N[C@@H](CCCNC(=N)N)C(=O)O)[C@@H](C)CC)[C@@H](C)CC)[C@@H](C)O (H-AQWFAIQH[Ahx]STIAMRAINNYRWR-OH) | 1.1 (≈ 3.13 µg/mL) | 1.5 (≈ 4.27 µg/mL) | > 10 | 7 (≈ 19.9 µg/mL) | 14.4 | > 10 | 3.5 (≈ 9.97 µg/mL) | 1950 | – | 1630 | – | –
CC[C@H](C)[C@H](NC(=O)[C@H](C)NC(=O)[C@H](CCCNC(=N)N)NC(=O)[C@H](CCSC)NC(=O)[C@H](C)NC(=O)[C@@H](NC(=O)[C@@H](NC(=O)[C@H](CO)NC(=O)CCCCCNC(=O)[C@H](CO)NC(=O)[C@@H](NC(=O)[C@H](Cc1cnc[nH]1)NC(=O)[C@H](CCC(N)=O)NC(=O)[C@@H](NC(=O)[C@H](C)NC(=O)[C@H](Cc1ccccc1)NC(=O)[C@H](Cc1c[nH]c2ccccc12)NC(=O)[C@H](CCC(N)=O)NC(=O)[C@H](C)NC(=O)[C@H](CCCNC(=N)N)NC(=O)[C@@H](N)[C@@H](C)O)[C@@H](C)CC)[C@@H](C)CC)[C@@H](C)O)[C@@H](C)CC)C(=O)N[C@@H](CC(N)=O)C(=O)N[C@@H](CC(N)=O)C(=O)N[C@@H](Cc1ccc(O)cc1)C(=O)N[C@@H](CCCNC(=N)N)C(=O)N[C@@H](Cc1c[nH]c2ccccc12)C(=O)N[C@@H](CCCNC(=N)N)C(=O)O (H-TRAQWFAIQHIS[Ahx]STIAMRAINNYRWR-OH) | 0.87 (≈ 2.88 µg/mL) | 0.6 (≈ 1.98 µg/mL) | 1.5 (≈ 4.96 µg/mL) | 0.88 (≈ 2.91 µg/mL) | 7.3 | 1.5 (≈ 4.96 µg/mL) | 1.5 (≈ 4.96 µg/mL) | 1600 | – | 820 | <1 | –
H-AQWFAIQHISLNPPRSTIAMRAINNYRWR-OH | 0.7 | 1.5 | 1.5 | 1.5 | 10.3 | 3.5 | 3.5 | 2430 | – | 740 | <1 | –
H-AQWFAIQHISLNPPRSTIAMRAINNYRWRSKNQNTFLR-OH | 0.7 | 0.45 | 1.5 | 0.88 | 10.5 | 1.5 | 1.5 | 1580 | – | 400 | <1 | –
H-ISLNPPRSTIAMRAINNYRWRSKNQNTFLR-OH | 1.5 | 1.5 | 3.5 | 3.5 | 10.5 | 3.5 | 1.5 | 6130 | – | 760 | – | –
H-RPPQFTRAQWFAIQHISLN-OH | > 10 | > 10 | > 10 | > 10 | 11.2 | > 10 | > 10 | – | Not Active | – | – | inactive
H-TIAMRAINNYRWRSKNQNTFLR-OH | 1.5 | 7 | 7 | 1.1 | 18.7 | 7 | 7 | 1520 | – | 1250 | – | –
